Experimental data published in ChEMBL document CHEMBL3044677, “Metabolism and metabolites of dithiocarbamates in the plant pathogenic fungus Leptosphaeria maculans” (J Agric Food Chem, 2012).
Activity calls are given as the source filed them. No cut-off for these calls is given here.

Tests used:
Plenodomus lingam [1] = test: Antifungal activity against Leptosphaeria maculans isolate BJ-125/UAMH-9410 assessed as mycelial growth inhibition at 0.5 mM incubated under constant light for 5 days by mycelial radial growth bioassay; type: functional; details: isolate BJ-125/UAMH-9410, 120 h, read-out: GI
Method in brief: (§1)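 Mycelial radial growth assay. L. maculans (BJ125 or UAMH-9410) was grown on V8 agar. A 4 mm plug cut from 7-day-old V8 plates was placed upside down at the centre of PDA wells (33 mm) containing compound dissolved in CH3CN. Controls held 1% CH3CN in PDA. Plates were incubated under constant light for 5 days. Mycelial diameter was measured, and % inhibition = 100 − [(amended/control diameter) × 100]. Triplicate, at least twice; mean ± SD.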

Plenodomus lingam [2] = test: Antifungal activity against Leptosphaeria maculans isolate BJ-125/UAMH-9410 assessed as mycelial growth inhibition at 0.2 mM incubated under constant light for 5 days by mycelial radial growth bioassay; type: functional; details: isolate BJ-125/UAMH-9410, 120 h, read-out: GI; method in brief: as §1
Plenodomus lingam [3] = test: Antifungal activity against Leptosphaeria maculans isolate BJ-125/UAMH-9410 assessed as mycelial growth inhibition at 0.1 mM incubated under constant light for 5 days by mycelial radial growth bioassay; type: functional; details: for inhibition of growth at 100 µM: isolate BJ-125/UAMH-9410, 120 h, read-out: GI; method in brief: as §1
[4] = Drug metabolism in Leptosphaeria maculans isolate BJ-125 assessed as drug recovery at 0.10 mM after 24 hr by HPLC analysis; type: ADME, organism-based; details: plenodomus lingam, Leptosphaeria maculans isolate BJ-125 (fungus); read-out: Drug recovery
Method in brief: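 Minimal medium (50 mL) was inoculated with isolate BJ-125 spores (106/mL) and shaken at 120 rpm, 23 °C, under constant light. After 2 days, compound in CH3CN was added (final 0.10 mM), also to noninoculated medium as a stability control. Broth samples taken up to 72 h were extracted with EtOAc and quantified by HPLC-DAD against calibration curves; basified broth was extracted with CHCl3/MeOH for amines. At least three independent experiments ± SD.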

Row | SMILES | inhibition of growth at 500 µM (Plenodomus lingam [1]) [%] | inhibition of growth at 200 µM (Plenodomus lingam [2]) [%] | inhibition of growth at 100 µM (Plenodomus lingam [3]) [%] | remaining at 24 h, 100 µM [4] [%] | growth inhibition (GI) (Plenodomus lingam [3])
1 | CC(=O)NCc1cc2ccccc2[nH]1 | 33 | 18 | 7 | – | –
2 | c1ccc2[nH]cnc2c1 [BENZIMIDAZOLE] | 35 | 20 | 11 | – | –
3 | COn1c(CNC(C)=O)cc2ccccc21 | 15 | 11 | 4 | – | –
4 | CSC(=S)NCc1cc2ccccc2[nH]1 [ISOBRASSININ] | 43 | 22 | 13 | < 5 | –
5 | CSC(=S)NCc1ccc(-c2ccccc2)cc1 | 46 | 32 | 14 | < 5 | –
6 | CC(=O)NCCc1c[nH]c2ccccc12 [NB-ACETYLTRYPTAMINE] | 15 | 7 | – | – | inactive
7 | OCCCc1c[nH]c2ccccc12 | 18 | 14 | 7 | – | –
8 | CS/C(S)=N/CCCc1c[nH]c2ccccc12 | 67 | 46 | 21 | 37 | –
9 | CSC(=S)OCCc1c[nH]c2ccccc12 [METHYL TRYPTOPHOLDITHIOCARBAMATE] | 32 | 15 | 7 | 15 | –
10 | COn1c(CNC(=S)SC)cc2ccccc21 [1-METHOXYISOBRASSININ] | 34 | 15 | 7 | 47 | –
11 | NCCCc1c[nH]c2ccccc12 | 27 | 14 | – | – | inactive
12 | OCCc1c[nH]c2ccccc12 [TRYPTOPHOL] | 29 | 16 | – | – | inactive
13 | CC(=O)NCc1ccc(-c2ccccc2)cc1 | 30 | 17 | 9 | – | –
14 | CSC(=S)NCc1c[nH]c2ccccc12 [BRASSININ] | 55 | 21 | 10 | < 5 | –
15 | COn1c(CN)cc2ccccc21 | 19 | 8 | – | – | inactive
16 | CSC(=S)NCCc1c[nH]c2ccccc12 [METHYL TRYPTAMINEDITHIOCARBAMATE] | 100 | 71 | 43 | 55 | –
17 | CSC(=S)OCCCc1c[nH]c2ccccc12 | 31 | 18 | 5 | – | –
18 | NCCc1c[nH]c2ccccc12 [TRYPTAMINE] | 28 | 15 | 12 | – | –
19 | CC(=O)NCCCc1c[nH]c2ccccc12 | 24 | 13 | 10 | – | –
20 | NCc1cc2ccccc2[nH]1 [2-INDOLYLMETHANAMINE] | 33 | 19 | – | – | inactive
